Measured values taken from ChEMBL document CHEMBL1125678, “Quinazolineacetic acids and related analogues as aldose reductase inhibitors” (J Med Chem, 1991).
Values belong to the compound of their own block, whether it stands above or below them.

Columns and labels:
Rattus norvegicus [1] = experiment: In vivo inhibition of galactitol accumulation in the sciatic nerve of rats fed 20% galactose for 4 day at 96 mg/kg/day dose; NS = No Significant inhibition of polyol accumulation; assay type: functional, organism-based
[2] = molecular target: Aldo-keto reductase family 1 member B1 (Bos taurus) (UniProt P16116); experiment: in vitro inhibition of Aldose reductase in partially purified bovine lens preparation at a concentration of 10e-6 M.
Rattus norvegicus [3] = experiment: In vivo inhibition of galactitol accumulation in the diaphragm of rats fed 20% galactose for 4 day at 96 mg/kg/day dose; assay type: functional
How it was run: (§1)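 Male Sprague-Dawley rats (50–70 g) in groups of six were fed chow with 20% (w/w) galactose. Controls received 20% glucose instead. Test compound was mixed into the diet, and dose was calculated from actual food intake. Rats were killed by decapitation after 4 days. Result is % lowering of tissue galactitol versus galactose-fed controls, as the mean of six animals, compared by Dunnett's multiple comparison.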

Rattus norvegicus [4] = experiment: (§2) In vivo inhibition of galactitol accumulation in the sciatic nerve of rats fed 20% galactose for 4 day at 95 mg/kg/day dose; NS= No Significant inhibition of polyol accumulation; assay type: functional, organism-based
[5] = molecular target: Aldo-keto reductase family 1 member B1 (Bos taurus) (UniProt P16116); experiment: In vitro inhibition of aldose reductase in partially purified bovine lens preparation at a concentration of 10e -7M.
How it was run: (§3)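 Enzyme from bovine lens, partially purified by the cited method with the final chromatographic step omitted. DL-Glyceraldehyde was the substrate. Test compounds were run in duplicate at 1×10⁻⁵, 1×10⁻⁶, 1×10⁻⁷ or 4×10⁻⁸ M. Values are % inhibition of enzymatic activity.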

[6] = molecular target: Aldo-keto reductase family 1 member B1 (Bos taurus) (UniProt P16116); experiment: In vitro inhibition of aldose reductase in partially purified bovine lens preparation at a concentration of 4*10e -8M.; how it was run: as §3
Rattus norvegicus [7] = experiment: In vivo inhibition of galactitol accumulation in the diaphragm of rats fed 20% galactose for 4 day at 101 mg/kg/day dose; assay type: functional; how it was run: as §1
Rattus norvegicus [8] = experiment: In vivo inhibition of galactitol accumulation in the diaphragm of rats fed 20% galactose for 4 day at 99 mg/kg/day dose; NS = No Significant inhibition of polyol accumulation; assay type: functional, organism-based; how it was run: as §1
Rattus norvegicus [9] = experiment: In vivo inhibition of galactitol accumulation in the sciatic nerve of rats fed 20% galactose for 4 day at 99 mg/kg/day dose; NS = No Significant inhibition of polyol accumulation; assay type: functional, organism-based
[10] = molecular target: Aldo-keto reductase family 1 member B1 (Bos taurus) (UniProt P16116); experiment: In vitro inhibition of aldose reductase in partially purified bovine lens preparation at a concentration of 10e -6M.; assay type: functional; how it was run: as §3
Rattus norvegicus [11] = experiment: In vivo inhibition of galactitol accumulation in the sciatic nerve of rats fed 20% galactose for 4 day at 58 mg/kg/day dose; NS = No Significant inhibition of polyol accumulation; assay type: functional, organism-based; how it was run: as §1
Rattus norvegicus [12] = experiment: In vivo inhibition of galactitol accumulation in the diaphragm of rats fed 20% galactose for 4 day at 58 mg/kg/day dose; NS = No Significant inhibition of polyol accumulation; assay type: functional, organism-based; how it was run: as §1
Rattus norvegicus [13] = experiment: In vivo inhibition of galactitol accumulation in the sciatic nerve of rats fed 20% galactose for 4 day at 95 mg/kg/day dose; assay type: functional
Rattus norvegicus [14] = experiment: In vivo inhibition of galactitol accumulation in the diaphragm of rats fed 20% galactose for 4 day at 95 mg/kg/day dose; assay type: functional; how it was run: as §1
[15] = molecular target: Aldo-keto reductase family 1 member B1 (Bos taurus) (UniProt P16116); experiment: in vitro inhibition of aldose reductase in partially purified bovine lens preparation at a concentration of 10e -6M.
[16] = molecular target: Aldo-keto reductase family 1 member B1 (Bos taurus) (UniProt P16116); experiment: In vitro inhibition of aldose reductase in partially purified bovine lens preparation at a concentration of 10e -5M.; settings: in the assay text read “10e -6M” for “10e -5M”; how it was run: as §3
Rattus norvegicus [17] = experiment: In vivo inhibition of galactitol accumulation in the diaphragm of rats fed 20% galactose for 4 day at 98 mg/Kg/day; NS = No Significant inhibition of polyol accumulation; assay type: functional, organism-based; how it was run: as §1
Rattus norvegicus [18] = experiment: In vivo inhibition of galactitol accumulation in the sciatic nerve of rats fed 20% galactose for 4 day at 98 mg/kg/day dose; NS = No Significant inhibition of polyol accumulation; assay type: functional, organism-based
[19] = molecular target: Aldo-keto reductase family 1 member B1 (Bos taurus) (UniProt P16116); experiment: In vitro inhibition of Aldose reductase in partially purified bovine lens preparation at a concentration of 4*10e -8M.; how it was run: as §3
[20] = molecular target: Aldo-keto reductase family 1 member B1 (Bos taurus) (UniProt P16116); experiment: In vitro inhibition of Aldose reductase in partially purified bovine lens preparation at a concentration of 10e -7M.; how it was run: as §3
Rattus norvegicus [21] = experiment: as §2; assay type: functional, organism-based; remark: listed apart in the source
Rattus norvegicus [22] = experiment: In vivo inhibition of galactitol accumulation in the sciatic nerve of rats fed 20% galactose for 4 day at 100 mg/kg/day dose; assay type: functional; how it was run: as §1
Rattus norvegicus [23] = experiment: In vivo inhibition of galactitol accumulation in the diaphragm of rats fed 20% galactose for 4 day at 100 mg/kg/day dose; assay type: functional; how it was run: as §1
Rattus norvegicus [24] = experiment: In vivo inhibition of galactitol accumulation in the sciatic nerve of rats fed 20% galactose for 4 day at 94 mg/kg/day dose; NS = No Significant inhibition of polyol accumulation; assay type: functional, organism-based
Rattus norvegicus [25] = experiment: In vivo inhibition of galactitol accumulation in the diaphragm of rats fed 20% galactose for 4 day at 94 mg/kg/day dose; NS = No Significant inhibition of polyol accumulation; assay type: functional, organism-based; how it was run: as §1
[26] = molecular target: Aldo-keto reductase family 1 member B1 (Bos taurus) (UniProt P16116); experiment: In vitro inhibition of aldose reductase in partially purified bovine lens preparation at a concentration of 10e-6 M.; how it was run: as §3
Rattus norvegicus [27] = experiment: In vivo inhibition of galactitol accumulation in the diaphragm of rats fed 20% galactose for 4 day at 101 mg/kg/day dose; NS = No Significant inhibition of polyol accumulation; assay type: functional, organism-based; how it was run: as §1
Rattus norvegicus [28] = experiment: In vivo inhibition of galactitol accumulation in the sciatic nerve of rats fed 20% galactose for 4 day at 101 mg/kg/day dose; NS = No Significant inhibition of polyol accumulation; assay type: functional, organism-based; how it was run: as §1
Rattus norvegicus [29] = experiment: In vivo inhibition of galactitol accumulation in the sciatic nerve of rats fed 20% galactose for 4 day at 82 mg/kg/day dose; NS = No Significant inhibition of polyol accumulation; assay type: functional, organism-based; how it was run: as §1
Rattus norvegicus [30] = experiment: In vivo inhibition of galactitol accumulation in the diaphragm of rats fed 20% galactose for 4 day at 82 mg/kg/day dose; NS = No Significant inhibition of polyol accumulation; assay type: functional, organism-based; how it was run: as §1

SMILES: O=C(O)Cn1c(=O)c2ccccc2n1Cc1ccc(Br)cc1F
- Lowering (Rattus norvegicus [1]): Not significant
- inhibition [2]: 40%
- Lowering (Rattus norvegicus [3]): 24%

SMILES: O=C(O)CN1CN(Cc2ccc(Cl)c(Cl)c2)C(=O)c2cc(Cl)ccc21
- Lowering (Rattus norvegicus [4]): Not significant
- inhibition [5]: 87%
- inhibition [6]: 54%
- Lowering (Rattus norvegicus [7]): 29%

SMILES: O=C(O)Cn1c(=O)n(Cc2ccc(Cl)c(Cl)c2)c(=O)c2c3c(sc21)CCCC3
- inhibition [5]: 89%
- Lowering (Rattus norvegicus [8]): Not significant
- inhibition [6]: 63%
- Lowering (Rattus norvegicus [9]): Not significant

SMILES: O=C(O)Cn1c(=O)c2cccc(F)c2n(Cc2ccc(Br)cc2F)c1=O
- Lowering (Rattus norvegicus [13]): 49%
- inhibition [5]: 77%
- Lowering (Rattus norvegicus [14]): 70%
- inhibition [6]: 53%

SMILES: O=C(O)Cn1c(=O)[nH]c2ccc(Br)cc2c1=O
- inhibition [16]: 64%

SMILES: O=C(O)Cn1c2ccc([N+](=O)[O-])cc2c(=O)n1Cc1ccc(Cl)c(Cl)c1
- Lowering (Rattus norvegicus [17]): Not significant
- Lowering (Rattus norvegicus [18]): Not significant
- inhibition [19]: 27%
- inhibition [20]: 41%

SMILES: COc1ccc(Cn2c(=O)n(CC(=O)O)c(=O)c3cc(Br)ccc32)cc1
- Lowering (Rattus norvegicus [4]): Not significant
- inhibition [5]: 31%
- Lowering (Rattus norvegicus [21]): Not significant
- inhibition [6]: 11%

SMILES: Cc1nc2ccc(Br)cc2c(=S)n1CC(=O)O
- Lowering (Rattus norvegicus [24]): Not significant
- inhibition [5]: 54%
- Lowering (Rattus norvegicus [25]): Not significant
- inhibition [26]: 88%

Continued, in another order:

- inhibition [10]: 68%
- inhibition [5]: 22%
- inhibition [6]: 16%
SMILES: Cc1c(-c2ccccc2)n(Cc2ccc(Cl)c(Cl)c2)c(=O)n(CC(=O)O)c1=O
- Lowering (Rattus norvegicus [11]): Not significant
- Lowering (Rattus norvegicus [12]): Not significant

- inhibition [5]: 39%
- inhibition [15]: 83%
- inhibition [6]: 28%
SMILES: Cc1c(C)n(Cc2ccc(Cl)c(Cl)c2)c(=O)n(CC(=O)O)c1=O
- Lowering (Rattus norvegicus [8]): Not significant
- Lowering (Rattus norvegicus [9]): Not significant

- inhibition [15]: 46%
SMILES: O=C(O)Cn1c(=O)c2cc(Br)ccc2n(C(=O)c2ccccc2)c1=O
- Lowering (Rattus norvegicus [4]): Not significant
- Lowering (Rattus norvegicus [21]): Not significant

- inhibition [5]: 59%
- inhibition [6]: 39%
SMILES: O=C(O)Cn1c(=O)c2cc(Br)ccc2n(Cc2ccc(Br)cc2)c1=O
- Lowering (Rattus norvegicus [22]): 24%
- Lowering (Rattus norvegicus [23]): 36%

- inhibition [15]: 31%
SMILES: C=CCn1c(=O)n(CC(=O)O)c(=O)c2cc(Br)ccc21
- Lowering (Rattus norvegicus [4]): Not significant
- Lowering (Rattus norvegicus [21]): Not significant

- inhibition [16]: 34%
SMILES: O=C(O)Cn1c(=O)c2cc(Br)ccc2n(CCc2ccccc2)c1=O
- Lowering (Rattus norvegicus [4]): Not significant
- Lowering (Rattus norvegicus [21]): Not significant

- inhibition [15]: 54%
SMILES: O=C(O)Cn1c(=O)c2cc(Br)ccc2n(Cc2ccc(C(F)(F)F)cc2)c1=O
- Lowering (Rattus norvegicus [4]): Not significant
- Lowering (Rattus norvegicus [21]): Not significant

- inhibition [5]: 63%
- inhibition [6]: 34%
SMILES: O=C(O)Cn1c2ccc(Cl)cc2c(=O)n1Cc1ccc(Cl)c(Cl)c1
- Lowering (Rattus norvegicus [27]): Not significant
- Lowering (Rattus norvegicus [28]): Not significant

- inhibition [5]: 13%
- inhibition [26]: 57%
SMILES: CCc1nc2ccc(Br)cc2c(=O)n1CC(=O)O
- Lowering (Rattus norvegicus [27]): Not significant
- Lowering (Rattus norvegicus [28]): Not significant

- inhibition [5]: 20%
- inhibition [26]: 63%
SMILES: Cc1nc2ccc(Br)cc2c(=O)n1CC(=O)O
- Lowering (Rattus norvegicus [29]): Not significant
- Lowering (Rattus norvegicus [30]): Not significant
